Legend:
[1] = test system: NarX/NarL; format: cell-based
Procedure, shortened: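 HEK293 (37 °C, 5% CO2, DMEM) seeded at 50 000 cells/well 24 h before Lipofectamine 2000 transfection with 400 ng DNA, including NarL and a NarL-inducible Cerulean reporter. After 4 h, medium was replaced with fresh medium ± ligand. At 48 h, cells were Accutase-detached for flow cytometry. Total intensity (mean Cerulean of reporter-positive cells × positive fraction) was normalised to mCherry transfection-control total intensity.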

[2] = target: FKBP/FRB^T2098L (Homo sapiens, UniProt P42345+P62942, T2098L); format: cell-based; details: high ligand concentration, Fig. 3a conditions 11 and 12
[3] = test system: FKBP/FRB; details: read-out: EC50 (published value); cited from earlier work
[4] = test system: CMV promoter; experiment: iRFP expression from the CMV promoter in HEK cells with ligand; format: cell-based; details: 1µM of procaterol or 2 µM of epinephrine vs DMEM
Procedure, shortened: (§1)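 HEK293 cultured at 37 °C, 5% CO2 in DMEM were seeded at 50 000 cells/well 24 h before transfection. Transfection used 400 ng reporter-containing DNA with Lipofectamine 2000 (3.75 µl per 1 µg DNA). Four hours later, medium was swapped for fresh medium with or without ligand.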

[5] = test system: EF1α promoter; experiment: iRFP expression from the EF1α promoter in HEK cells with ligand; format: cell-based; details: 1µM of procaterol or 2 µM of epinephrine vs DMEM
Procedure, shortened: as §1

[6] = target: β2AR^∆C::V2R^∆N::H^mut / β-arrestin::N^mut (Homo sapiens, UniProt P07550); experiment: GPCR/β-arrestin interaction rewired via TCS; format: cell-based

Chain of FKBP/FRB^T2098L (P62942 whole entry): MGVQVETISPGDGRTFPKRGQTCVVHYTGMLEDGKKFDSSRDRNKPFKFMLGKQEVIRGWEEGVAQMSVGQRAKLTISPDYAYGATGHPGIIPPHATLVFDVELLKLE
Chain of FKBP/FRB^T2098L (P42345 2012-2144 T2098L limits assumed): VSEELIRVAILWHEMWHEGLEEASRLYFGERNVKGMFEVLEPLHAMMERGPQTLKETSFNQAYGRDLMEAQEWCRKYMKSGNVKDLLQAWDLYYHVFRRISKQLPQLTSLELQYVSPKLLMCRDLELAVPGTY

Row | dynamic range of ligand-induced signaling [2] | EC50 [6] [nM] | Structure (SMILES) | effect on wild-type NarX/NarL signaling ([1]; A/C, Fig. 3a conditions 2 and 3) | EC50 [3] [nM] | effect on signaling via NarX/NarL system ([1]; procaterol, Fig. 4b conditions 2 and 3) | induction of the CMV promoter [4] | effect on EF1α promoter [5]
1 | above 3 orders of magnitude |  | CO[C@H]1[C@@H](O)[C@H](C)C[C@H](C)/C=C/C=C/C=C(\C)[C@@H](c2c[nH]c3c(C)cccc23)C[C@@H]2CC[C@@H](C)[C@@](O)(O2)C(=O)C(=O)N2CCCC[C@H]2C(=O)O[C@H]([C@H](C)C[C@@H]2CC[C@@H](O)[C@H](OC)C2)C[C@H](O)[C@H](C)/C=C(\C)[C@H]1O [A/C, C16-(S)-7-methylindolerapamycin] | did not affect | 10 |  |  | 
2 |  | 5 | CCC(NC(C)C)C(O)c1ccc(O)c2[nH]c(=O)ccc12 (stereo not drawn) [Procaterol] |  |  | did not affect | factor of two | not affected
3 |  |  | CNC[C@H](O)c1ccc(O)c(O)c1 [Epinephrine] |  |  |  | factor of two | not affected

From paper PMC6982536 (Nature chemical biology, 2019)
